Where a SMILES comes first, the peptide text is derived from it. The star is where a group is joined. pNA = O=[N+]([O-])c1ccc(N*)cc1; AMC = Cc1cc(=O)oc2cc(N*)ccc12; Boc = CC(C)(C)OC(=O)*; Bn = c1ccc(C*)cc1
Columns and labels:
[1] = target: T1, Human immunodeficiency virus type 1 integrase (Human immunodeficiency virus 1, UniProt Q7ZJM1)
[2] = target: T1, Human immunodeficiency virus type 1 integrase; remark: listed apart in the source
[3] = target: Human immunodeficiency virus type 1 integrase (Human immunodeficiency virus 1) (UniProt Q7ZJM1); experiment: Inhibition against HIV-1 integrase at 25 uM
Outline: (§1)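 Integration reaction with HIV-1 integrase, run as in an earlier published method except for the detection step. The integration product was detected with digoxygenin-labelled oligonucleotides and an anti-digoxygenin antibody conjugated to horseradish peroxidase. Compounds were tested at 1 mM, 200 µM and 25 µM.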

[4] = target: Human immunodeficiency virus type 1 integrase (Human immunodeficiency virus 1) (UniProt Q7ZJM1); conditions: at 1 mM
[5] = target: Human immunodeficiency virus type 1 integrase (Human immunodeficiency virus 1) (UniProt Q7ZJM1); conditions: at 200 µM
[6] = target: Human immunodeficiency virus type 1 integrase (Human immunodeficiency virus 1) (UniProt Q7ZJM1); experiment: Inhibitory activity against HIV-1 integrase at 1 mM
Outline: as §1

[7] = target: Human immunodeficiency virus type 1 integrase (Human immunodeficiency virus 1) (UniProt Q7ZJM1); experiment: Inhibitory activity against HIV-1 integrase at 200 uM
Outline: as §1

[8] = target: Human immunodeficiency virus type 1 integrase (Human immunodeficiency virus 1) (UniProt Q7ZJM1); experiment: Inhibitory activity against HIV-1 integrase at 25 uM
Outline: as §1

SMILES	IC50 [1]	IC50 [2]	inhibition [4]	inhibition [5]	other results
O=C(/C=C/c1ccc(O)c(O)c1)O[C@H]1[C@H](O)C[C@](O)(C(=O)O)C[C@H]1OC(=O)/C=C/c1ccc(O)c(O)c1 (stereo in doubt; form 1)	0.79 µM	0.54 µM			
CC(C)(C)OC(=O)N[C@@H](COCc1ccccc1)C(=O)NCC(=O)N[C@@H](CCCN=C(N)N)C(=O)Nc1ccc([N+](=O)[O-])cc1 (Boc-Ser(Bn)-Gly-Arg-pNA)			> 50%	< 50%	inhibition [3]: < 50%
NC[C@@H](O)c1ccc(OC(=O)[C@H](O)[C@@H](O)C(=O)O)c(OC(=O)[C@H](O)[C@@H](O)C(=O)O)c1			> 50%	< 50%	inhibition [3]: < 50%
Cc1cccc2c1C(O)=C1C(=O)C3C(O)=C(C(=O)NNC4(C(=O)O)CCCC4)C(=O)[C@@H](N(C)C)[C@@H]3C[C@@H]1C2(C)O (stereo partly drawn)	1.2 µM	3.6 µM			
O=C(/C=C\c1ccc(O)c(O)c1)OC1CC(O)(C(=O)O)CC(OC(=O)/C=C\c2ccc(O)c(O)c2)C1O (stereo not drawn)	0.64 µM	0.66 µM			
N/N=C(\S)Nc1ccc(N/C(S)=N/N)cc1			> 50%	< 50%	inhibition [3]: < 50%
COC1/C=C/OC2(C)Oc3c(C)c(O)c4c(O)c(c(C=NN5C(C)CN(Cc6ccc([N+](=O)[O-])cc6)CC5C)c(O)c4c3C2=O)NC(=O)/C(C)=C\C=C\C(C)C(O)C(C)C(O)C(C)C(OC(C)=O)C1C (stereo not drawn)	20.6 µM	19.7 µM			
OC[C@@H](O)[C@@H](O)[C@H](O)c1cnc([C@@H](O)[C@H](O)[C@H](O)CO)cn1					inhibition [6]: < 50%; inhibition [7]: < 50%
Cc1cc(=O)oc2cc(NC(=O)[C@H](CCCN=C(N)N)NC(=O)CN)ccc12 (H-Gly-Arg-{AMC})			< 50%	< 50%	
CC(C)C[C@@H](C=O)NC(=O)N[C@H](C(=O)N[C@@H](CCC(N)=O)C(=O)N[C@@H](C)C=O)[C@@H]1CCN=C(N)N1			< 50%	< 50%	
O=C(CCc1ccc(O)c(O)c1)c1ccc(O)c(O)c1O	1.7 µM	1 µM			
N=C(N)NCCCC(NC(N)=O)C(=O)O (single isomer, unassigned)			< 50%	< 50%	
OC[C@@H](O)[C@@H](O[C@H]1O[C@H](CO)[C@@H](O)[C@H](O)[C@H]1O)[C@H](O)[C@@H](O)CO					inhibition [6]: < 50%; inhibition [7]: < 50%
C[C@@H]1O[C@@H](OC2C[C@](O)(C(=O)CO)Cc3c(O)c4c(c(O)c32)C(=O)c2c(O)cccc2C4=O)C[C@H](N)[C@@H]1O (stereo partly drawn)	2.3 µM	4.1 µM			
COC(=O)C1(O)C[C@H](O)[C@@H](NC(C)=O)[C@H]([C@H](O)[C@H](O)CO)O1 (stereo partly drawn)					inhibition [6]: < 50%; inhibition [7]: < 50%
N[C@H]1[C@@H](OP(=O)(O)O)O[C@H](CO)[C@H](O)[C@@H]1O					inhibition [6]: < 50%; inhibition [7]: < 50%
CCC1C/C(=N\NC(N)=O)C(NNC(N)=O)C(C)C1 (stereo not drawn)			< 50%	< 50%	
OC[C@H]1O[C@@H](SC2O[C@H](CO)[C@H](O)[C@H](O)[C@H]2O)[C@H](O)[C@@H](O)[C@H]1O (stereo partly drawn)			< 50%	< 50%	
O=c1c(O)cccc2cc(O)c(O)c(O)c12 [PURPUROGALLIN]	2.1 µM				
NC(N)=Nc1nc(CSCC/C(N)=N/S(N)(=O)=O)cs1			< 50%	< 50%	
O=C[C@H](O)[C@@H](O)C(O[C@@H]1O[C@H](CO)[C@H](O)[C@H](O)[C@H]1O)[C@H](O)CO (stereo partly drawn)			< 50%	< 50%	
Nc1nc(=O)c2c([nH]1)NCC(CNc1ccc(C(=O)N[C@@H](CCC(=O)O)C(=O)O)cc1)=N2					inhibition [8]: < 50%; inhibition [6]: > 50%; inhibition [7]: > 50%
O=C(/C=C\c1ccc(O)c(O)c1)OC1CC(OC(=O)/C=C\c2ccc(O)c(O)c2)(C(=O)O)CC(O)C1O (stereo not drawn)	0.68 µM	1.08 µM			
N=C(NCCCCCCNC(=N)NC(=N)Nc1ccc(Cl)cc1)NC(=N)Nc1ccc(Cl)cc1					inhibition [8]: < 50%; inhibition [6]: > 50%; inhibition [7]: < 50%
N=C(N)NCCCCNCCCNC(=N)N					inhibition [6]: < 50%; inhibition [7]: < 50%
O=C1c2ccc(O)c(O)c2C(=O)c2c(O)ccc(O)c21 [QUINALIZARIN]	4 µM	1 µM			
Cc1[nH]n(-c2cccc(NC(=O)Nc3cccc(-n4[nH]c(C)c(/N=N/c5c(O)cc(S(=O)(=O)O)c6cc([N+](=O)[O-])ccc56)c4=O)c3)c2)c(=O)c1/N=N/c1c(O)cc(S(=O)(=O)O)c2cc([N+](=O)[O-])ccc12			> 50%	> 50%	inhibition [3]: > 50%
O=C(CNC(=O)NCc1ccoc1)NNC(=O)Nc1cccc(Cl)c1			< 50%	< 50%	
O=C(CC(O)CCc1ccc(O)c(O)c1)O[C@H]1Cc2cc(O)c(O)cc2O[C@H]1c1ccc(O)c(O)c1 (stereo partly drawn)	1.4 µM	1 µM			

Source: ChEMBL document CHEMBL1133723, “Developing a dynamic pharmacophore model for HIV-1 integrase” (J Med Chem, 2000)
